Test results published in ChEMBL document CHEMBL4152215, “Anti-leishmanial click modifiable thiosemicarbazones: Design, synthesis, biological evaluation and in silico studies” (Eur J Med Chem, 2018).

Key:
Leishmania major [1] = test: Antileishmanial activity against promastigote form of Leishmania major assessed as parasite growth inhibition after 48 hrs by alamar blue assay; assay type: functional, organism-based
Leishmania major [2] = test: Antileishmanial activity against axenic amastigote form of Leishmania major assessed as parasite growth inhibition after 72 hrs by resazurin dye based assay; assay type: functional, organism-based
Summary of the method: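 Axenic L. major amastigotes, generated in RPMI-1640 with 10% heat-inactivated FCS, penicillin/streptomycin and L-glutamine, seeded at 2 x 10³ cells/ml onto serially diluted compound (0.04-10 final). Held at 31°C, 5% CO₂, humidified, for 72 h. Resazurin added at 68 h and read at 72 h (ex 530/em 590 nm). IC50 from sigmoidal dose-response curves; mean ± SEM, triplicate experiments in duplicate.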

Leishmania major [3] = test: Potency index, ratio of miltefosine IC50 to compound IC50 for antileishmanial activity axenic amastigote form of Leishmania major; assay type: functional
[4] = Cytotoxicity against African green monkey Vero cells assessed as reduction in cell viability after 72 hrs by crystal violet staining based assay; settings: chlorocebus sabaeus
Summary of the method: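 Vero cells seeded at 1×10^5 cells/well in MEM with 5% heat-inactivated FBS. Viability by crystal violet staining; CC50 from concentration-response. At least 3 separate experiments, each in duplicate.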

[5] = Selectivity index, ratio of CC50 African green monkey Vero cells to IC50 for promastigote form of Leishmania major; assay type: toxicity; settings: Vero cells versus Leishmania major promastigotes, read-out: Ratio CC50/IC50
Summary of the method: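 Selectivity index calculated as Vero CC50 (72 h crystal violet) divided by promastigote IC50.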

Mus musculus [6] = test: Acute toxicity in mouse assessed as effect on body weight at 25 to 125 mg/kg/day, po administered via gavage measured during 3 days post dose; assay type: organism-based; settings: in vivo, 72 h
Summary of the method: (§1)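 Male mice (25-30 g), six per group, fasted overnight and weighed before dosing. Compound suspended in aqueous 1% gum acacia and given by oral gavage in ascending doses of 25, 50, 75, 100 and 125 mg/kg/day (groups I-V). Vehicle group received gum acacia at up to 1 mL/100 g. Mortality recorded at 24 h and followed for seven days. Spleen, lung, liver and kidney examined.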

Mus musculus [7] = test: Acute toxicity in mouse assessed as induction of death at 25 to 125 mg/kg/day, po administered via gavage measured during 3 days post dose; assay type: organism-based; settings: in vivo, 72 h; summary of the method: as §1
Mus musculus [8] = test: Acute toxicity in mouse up to 125 mg/kg/day, po administered via gavage measured after 24 hrs and followed up to 7 days; assay type: organism-based; settings: in vivo; summary of the method: as §1
Mus musculus [9] = test: Acute toxicity in mouse assessed as effect on survival up to 75 mg/kg dosed via parenteral route measured up to 7 days; assay type: organism-based; settings: in vivo, 168 h
Summary of the method: (§2)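 Groups of six mice dosed by intraperitoneal injection at 5, 10, 25, 50 and 75 mg/kg, with propylene glycol as vehicle and control. Spleen, lung, liver and kidney taken from the 75 mg/kg animals and examined for texture.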

Mus musculus [10] = test: Acute toxicity in mouse assessed as effect on spleen morphology at 125 mg/kg, po administered via gavage measured after 24 hrs and followed up to 7 days by histopathological analysis; assay type: organism-based; settings: in vivo; summary of the method: as §1
Mus musculus [11] = test: Acute toxicity in mouse assessed as effect on spleen morphology at 75 mg/kg, ip measured up to 7 days by histopathological analysis; assay type: organism-based; settings: in vivo, 168 h; summary of the method: as §2
Mus musculus [12] = test: Acute toxicity in mouse assessed as effect on lung morphology at 125 mg/kg, po administered via gavage measured after 24 hrs and followed up to 7 days by histopathological analysis; assay type: organism-based; settings: in vivo; summary of the method: as §1
Mus musculus [13] = test: Acute toxicity in mouse assessed as effect on lung morphology at 75 mg/kg, ip measured up to 7 days by histopathological analysis; assay type: organism-based; settings: in vivo, 168 h; summary of the method: as §2
Mus musculus [14] = test: Acute toxicity in mouse assessed as effect on liver morphology at 125 mg/kg, po administered via gavage measured after 24 hrs and followed up to 7 days by histopathological analysis; assay type: organism-based; settings: in vivo; summary of the method: as §1
Mus musculus [15] = test: Acute toxicity in mouse assessed as effect on liver morphology at 75 mg/kg, ip measured up to 7 days by histopathological analysis; assay type: organism-based; settings: in vivo, 168 h; summary of the method: as §2
Mus musculus [16] = test: Acute toxicity in mouse assessed as effect on kidney morphology at 125 mg/kg, po administered via gavage measured after 24 hrs and followed up to 7 days by histopathological analysis; assay type: organism-based; settings: in vivo; summary of the method: as §1
Mus musculus [17] = test: Acute toxicity in mouse assessed as effect on kidney morphology at 75 mg/kg, ip measured up to 7 days by histopathological analysis; assay type: organism-based; settings: in vivo, 168 h; summary of the method: as §2
Leishmania major [18] = test: Antileishmanial activity against Leishmania major assessed as parasite survival at 0.25 uM after 48 hrs relative to control; assay type: functional
Summary of the method: (§3)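 L. major promastigotes in log phase (10⁶ parasites) pre-incubated with folic or folinic acid (20 or 100 µM), washed, resuspended in PBS for 1 h at room temperature, then returned to culture medium in 24-well plates. Compounds added at the fixed concentration, with trimethoprim at 100 µM. Incubated 48 h; living parasites counted per mL against untreated control wells.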

Leishmania major [19] = test: Antileishmanial activity against Leishmania major assessed as parasite survival at 0.25 uM after 48 hrs in presence of 20 uM folic acid relative to control; assay type: functional; summary of the method: as §3
Leishmania major [20] = test: Antileishmanial activity against Leishmania major assessed as parasite survival at 0.25 uM after 48 hrs in presence of 100 uM folic acid relative to control; assay type: functional; summary of the method: as §3
Leishmania major [21] = test: Antileishmanial activity against Leishmania major assessed as parasite survival at 0.25 uM after 48 hrs in presence of 20 uM folinic acid relative to control; assay type: functional; summary of the method: as §3
Leishmania major [22] = test: Antileishmanial activity against Leishmania major assessed as parasite survival at 0.25 uM after 48 hrs in presence of 100 uM folinic acid relative to control; assay type: functional; summary of the method: as §3
Leishmania major [23] = test: Potency index, ratio of miltefosine IC50 to compound IC50 for antileishmanial activity promastigote form of Leishmania major; assay type: functional
Leishmania major [24] = test: Antileishmanial activity against Leishmania major assessed as parasite survival at 0.16 uM after 48 hrs relative to control; assay type: functional; summary of the method: as §3
Leishmania major [25] = test: Antileishmanial activity against Leishmania major assessed as parasite survival at 0.16 uM after 48 hrs in presence of 100 uM folic acid relative to control; assay type: functional; summary of the method: as §3
Leishmania major [26] = test: Antileishmanial activity against Leishmania major assessed as parasite survival at 0.16 uM after 48 hrs in presence of 20 uM folic acid relative to control; assay type: functional; summary of the method: as §3
Leishmania major [27] = test: Antileishmanial activity against Leishmania major assessed as parasite survival at 0.16 uM after 48 hrs in presence of 20 uM folinic acid relative to control; assay type: functional; summary of the method: as §3
Leishmania major [28] = test: Antileishmanial activity against Leishmania major assessed as parasite survival at 0.16 uM after 48 hrs in presence of 100 uM folinic acid relative to control; assay type: functional; summary of the method: as §3

C#CCOc1ccc(/C=N/NC(N)=S)cc1OC
IC50 (Leishmania major [1]): 0.227 µM
IC50 (Leishmania major [2]): 1.4 µM
Ratio IC50 (Leishmania major [3]): 6
CC50 at 72 h [4]: 828 µM
selectivity ratio [5]: 3640
Activity (Mus musculus [6]): Non-Toxic
Activity (Mus musculus [7]): Non-Toxic
Activity (Mus musculus [8]): Non-Toxic
Activity (Mus musculus [9]): Non-Toxic
Activity (Mus musculus [10]): Non-Toxic
Activity (Mus musculus [11]): Non-Toxic
Activity (Mus musculus [12]): Non-Toxic
Activity (Mus musculus [13]): Non-Toxic
Activity (Mus musculus [14]): Non-Toxic
Activity (Mus musculus [15]): Non-Toxic
Activity (Mus musculus [16]): Non-Toxic
Activity (Mus musculus [17]): Non-Toxic
Activity (Leishmania major [18]): 25%
Activity (Leishmania major [19]): 89%
Activity (Leishmania major [20]): 97%
Activity (Leishmania major [21]): 90%
Activity (Leishmania major [22]): 98%

COc1cc(/C=N\NC(N)=S)ccc1OCc1cn(CC(=O)c2ccc(Br)cc2)nn1
IC50 (Leishmania major [1]): 3.97 µM
IC50 (Leishmania major [2]): 5.1 µM

COc1cc(/C=N/NC(N)=S)ccc1OCc1cn(CC(=O)c2ccc(C)cc2)nn1
IC50 (Leishmania major [1]): 4.82 µM
IC50 (Leishmania major [2]): 4.97 µM

COc1ccc(/C=N\NC(N)=S)cc1OCc1cn(CC(=O)c2ccc(Cl)cc2)nn1
IC50 (Leishmania major [1]): 0.798 µM
IC50 (Leishmania major [2]): 1.69 µM
Ratio IC50 (Leishmania major [3]): 5

COc1cc(/C=N\NC(N)=S)ccc1OCc1cn(CC(=O)c2ccc(Cl)cc2)nn1
IC50 (Leishmania major [1]): 4.76 µM
IC50 (Leishmania major [2]): 5.4 µM

COc1ccc(/C=N/NC(N)=S)cc1OCc1cn(-c2ccc(S(N)(=O)=O)cc2)nn1
IC50 (Leishmania major [1]): 4.38 µM
IC50 (Leishmania major [2]): 4.35 µM

C/C(=N/NC(N)=S)c1ccc(OCc2cn(CC(=O)c3ccc(Br)cc3)nn2)cc1
IC50 (Leishmania major [1]): 0.14 µM
IC50 (Leishmania major [2]): 1 µM
Ratio IC50 (Leishmania major [3]): 8
Ratio IC50 (Leishmania major [23]): 55.6
CC50 at 72 h [4]: 509 µM
selectivity ratio [5]: 3630
Activity (Mus musculus [6]): Non-Toxic
Activity (Mus musculus [7]): Non-Toxic
Activity (Mus musculus [8]): Non-Toxic
Activity (Mus musculus [9]): Non-Toxic
Activity (Mus musculus [10]): Non-Toxic
Activity (Mus musculus [11]): Non-Toxic
Activity (Mus musculus [12]): Non-Toxic
Activity (Mus musculus [13]): Non-Toxic
Activity (Mus musculus [14]): Non-Toxic
Activity (Mus musculus [15]): Non-Toxic
Activity (Mus musculus [16]): Non-Toxic
Activity (Mus musculus [17]): Non-Toxic
Activity (Leishmania major [24]): 23%
Activity (Leishmania major [25]): 99%
Activity (Leishmania major [26]): 91%
Activity (Leishmania major [27]): 90%
Activity (Leishmania major [28]): 99%

COc1ccc(/C=N/NC(N)=S)cc1OCc1cn(CC(=O)c2ccc(F)cc2)nn1
IC50 (Leishmania major [1]): 2.52 µM
IC50 (Leishmania major [2]): 4.83 µM

C/C(=N/NC(N)=S)c1ccc(OCc2cn(-c3ccc(C(=O)O)cc3)nn2)cc1
IC50 (Leishmania major [1]): 7.41 µM
IC50 (Leishmania major [2]): 6.04 µM

COc1cc(/C=N/NC(N)=S)ccc1OCc1cn(CC(=O)c2ccc(F)cc2)nn1
IC50 (Leishmania major [1]): 6.93 µM
IC50 (Leishmania major [2]): 6.46 µM

COc1ccc(/C=N\NC(N)=S)cc1OCc1cn(CC(=O)c2ccccc2)nn1
IC50 (Leishmania major [1]): 4.4 µM
IC50 (Leishmania major [2]): 4.38 µM

COc1ccc(/C=N/NC(N)=S)cc1OCc1cn(CC(=O)c2ccc(C)cc2)nn1
IC50 (Leishmania major [1]): 0.99 µM
IC50 (Leishmania major [2]): 2.18 µM
Ratio IC50 (Leishmania major [3]): 4

COc1cc(/C=N/NC(N)=S)ccc1OCc1cn(-c2ccc(C(=O)O)cc2)nn1
IC50 (Leishmania major [1]): 5.74 µM
IC50 (Leishmania major [2]): 5.6 µM

COc1ccc(/C=N/NC(N)=S)cc1OCc1cn(-c2ccc(C(=O)O)cc2)nn1
IC50 (Leishmania major [1]): 5 µM
IC50 (Leishmania major [2]): 4.78 µM

COc1ccc(/C=N\NC(N)=S)cc1OCc1cn(CC(=O)c2ccc(Br)cc2)nn1
IC50 (Leishmania major [1]): 5.69 µM
IC50 (Leishmania major [2]): 4.48 µM

COc1cc(/C=N\NC(N)=S)ccc1OCc1cn(CC(=O)c2ccccc2)nn1
IC50 (Leishmania major [1]): 4.87 µM
IC50 (Leishmania major [2]): 5.39 µM

C/C(=N/NC(N)=S)c1ccc(OCc2cn(-c3ccc(S(N)(=O)=O)cc3)nn2)cc1
IC50 (Leishmania major [1]): 6.79 µM
IC50 (Leishmania major [2]): 8.26 µM

CCCCCCCCCCCCCCCCOP(=O)([O-])OCC[N+](C)(C)C [MILTEFOSINE]
IC50 (Leishmania major [2]): 8.09 µM
